ChEMBL document CHEMBL1795253, “Synthesis and biological evaluation in U87MG glioma cells of (ethynylthiophene)sulfonamido-based hydroxamates as matrix metalloproteinase inhibitors” (Eur J Med Chem, 2011)

How the values were obtained:
[1] = molecular target: Matrix metalloproteinase-14 (Homo sapiens, UniProt P50281); experiment: Inhibition of human MMP14 by fluorometric assay
In short: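 Pro-enzymes activated with APMA (2 mM 2 h, MMP-1; 2 mM 1 h, MMP-2/-8; 1 mM 1 h, MMP-9; all 37 °C) or trypsin then soybean trypsin inhibitor (MMP-3). MMP-14 was catalytic domain. Enzyme (MMP-1 2.0, MMP-2 0.5, MMP-3 5.0, MMP-8 1.5, MMP-9 1.3, MMP-14 1.0 nM) with inhibitor at 7 concentrations, 2 h, 25 °C, in Tris pH 7.5, 1% DMSO.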

[2] = molecular target: 72 kDa type IV collagenase (Homo sapiens, UniProt P08253); experiment: Inhibition of human MMP2 by fluorometric assay
[3] = Cytotoxicity against human U87MG cells assessed as dead cells at 5 nM after 24 hrs by trypan blue exclusion assay; format: functional, U-87MG ATCC
In short: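 U87MG human glioblastoma cells (RPMI, 10% FBS, 2 mM L-glutamine, penicillin/streptomycin, 1% non-essential amino acids, 37 °C, 5% CO2) seeded at 30,000 cells/cm2 in serum-free medium with 5 nM compound, DMSO vehicle ≤1% final, for 24 h. Cells lightly trypsinized, pelleted 800 x g 5 min, stained with 0.4% Trypan Blue in 0.9% NaCl, counted by haemocytometer; mean ± S.E.M., ≥3 experiments in duplicate.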

[4] = molecular target: T1, Interstitial collagenase (Homo sapiens, UniProt P03956); experiment: Inhibition of human MMP1 by fluorometric assay
T1 sequence (P03956 whole entry): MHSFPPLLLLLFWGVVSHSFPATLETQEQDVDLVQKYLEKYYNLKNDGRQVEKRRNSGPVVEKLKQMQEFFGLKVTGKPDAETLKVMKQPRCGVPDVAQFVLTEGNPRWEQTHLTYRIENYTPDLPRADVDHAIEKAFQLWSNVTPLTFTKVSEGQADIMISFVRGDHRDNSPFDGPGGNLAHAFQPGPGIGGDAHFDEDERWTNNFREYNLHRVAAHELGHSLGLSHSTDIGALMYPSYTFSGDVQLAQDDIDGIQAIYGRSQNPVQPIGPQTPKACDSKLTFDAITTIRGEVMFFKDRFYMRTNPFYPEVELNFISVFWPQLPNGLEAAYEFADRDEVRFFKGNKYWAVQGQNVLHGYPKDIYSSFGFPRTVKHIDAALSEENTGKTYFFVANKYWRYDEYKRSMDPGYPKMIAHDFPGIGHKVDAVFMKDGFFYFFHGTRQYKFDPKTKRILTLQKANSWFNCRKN

[5] = molecular target: Neutrophil collagenase (Homo sapiens, UniProt P22894); experiment: Inhibition of human MMP8 by fluorometric assay
[6] = Antiinvasive activity against human U87MG cells at 5 nM after 24 hrs by Matrigel basement membrane transwell assay; format: functional, U-87MG ATCC
In short: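 U87MG cells (maintained in RPMI, 10% FBS, 37 °C, 5% CO2) suspended serum-free, 60,000 per upper transwell (8.0 μm filters coated with Matrigel 0.32 mg/mL), with inhibitor 5 nM, DMSO vehicle ≤1%. Lower chamber RPMI with 10% FBS. Invasion 24 h at 37 °C. Lower-surface cells fixed with p-formaldehyde, crystal violet-stained, counted in 5 fields. Inhibition versus untreated control. Duplicate, ≥3 experiments, mean ± S.E.M.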

[7] = molecular target: Matrix metalloproteinase-9 (Homo sapiens, UniProt P14780); experiment: Inhibition of human MMP9 by fluorometric assay
[8] = molecular target: Stromelysin-1 (Homo sapiens, UniProt P08254); experiment: Inhibition of human MMP3 by fluorometric assay
[9] = molecular target: T2, Matrix metalloproteinase-25 (Homo sapiens, UniProt Q9NPA2); experiment: Inhibition of human MMP25 by fluorometric assay
T2 sequence (Q9NPA2 whole entry): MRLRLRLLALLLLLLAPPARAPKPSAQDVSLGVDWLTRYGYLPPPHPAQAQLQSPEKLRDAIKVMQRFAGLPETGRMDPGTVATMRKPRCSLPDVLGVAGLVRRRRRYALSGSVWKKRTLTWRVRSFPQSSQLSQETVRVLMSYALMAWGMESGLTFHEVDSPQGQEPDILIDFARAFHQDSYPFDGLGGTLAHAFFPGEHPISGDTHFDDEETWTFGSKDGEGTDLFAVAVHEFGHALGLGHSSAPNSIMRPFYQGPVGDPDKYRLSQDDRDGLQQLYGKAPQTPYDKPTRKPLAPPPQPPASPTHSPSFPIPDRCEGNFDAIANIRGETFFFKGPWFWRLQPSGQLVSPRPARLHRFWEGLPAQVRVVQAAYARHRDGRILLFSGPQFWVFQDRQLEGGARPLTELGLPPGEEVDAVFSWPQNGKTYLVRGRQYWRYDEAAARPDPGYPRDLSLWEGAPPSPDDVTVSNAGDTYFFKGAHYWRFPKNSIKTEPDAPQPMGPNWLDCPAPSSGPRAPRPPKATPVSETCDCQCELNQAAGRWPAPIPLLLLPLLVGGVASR
In short: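 E. coli-expressed, refolded MMP-25 catalytic domain added to MOCAcPLGLA2pr(Dnp)AR-NH2 plus varying inhibitor in HEPES pH 7.5 with 5 mM CaCl2, 0.01% Brij-35, 5% DMSO, 25 °C. Initial rates from fluorescence (ex 328/em 393 nm), read every 4 s over 10 min.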

[10] = tested on: U-87MG ATCC; experiment: (§1) Antiinvasive activity against human U87MG cells after 24 hrs by Matrigel basement membrane transwell assay; format: functional, cell-based
In short: (§2)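 Transwell filters (8.0 μm pores) coated with Matrigel (0.32 mg/mL) overnight at room temperature. U87MG cells in serum-free medium (60,000/400 μL) with inhibitor (1, 5, 25, 125 nM; DMSO ≤1%) in upper chamber; RPMI + 10% FBS below. 37 °C, 24 h.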

[11] = as §1; format: functional, cell-based; conditions: u-87mg atcc; in short: as §2

Chain of Neutrophil collagenase (P22894 whole entry): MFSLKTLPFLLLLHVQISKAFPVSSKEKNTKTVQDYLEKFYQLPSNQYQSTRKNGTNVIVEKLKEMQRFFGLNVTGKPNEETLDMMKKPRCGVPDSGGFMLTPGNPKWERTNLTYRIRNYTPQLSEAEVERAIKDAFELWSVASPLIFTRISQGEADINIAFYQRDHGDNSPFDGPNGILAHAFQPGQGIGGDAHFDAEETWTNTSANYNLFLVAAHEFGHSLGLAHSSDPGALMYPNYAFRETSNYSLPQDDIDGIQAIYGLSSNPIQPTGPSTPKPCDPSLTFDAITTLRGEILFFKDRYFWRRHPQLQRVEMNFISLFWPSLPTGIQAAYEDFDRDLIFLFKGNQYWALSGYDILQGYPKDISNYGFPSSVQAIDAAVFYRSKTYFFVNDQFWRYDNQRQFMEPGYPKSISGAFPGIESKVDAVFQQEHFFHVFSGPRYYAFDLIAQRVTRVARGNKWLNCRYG
Chain of Stromelysin-1 (P08254 whole entry): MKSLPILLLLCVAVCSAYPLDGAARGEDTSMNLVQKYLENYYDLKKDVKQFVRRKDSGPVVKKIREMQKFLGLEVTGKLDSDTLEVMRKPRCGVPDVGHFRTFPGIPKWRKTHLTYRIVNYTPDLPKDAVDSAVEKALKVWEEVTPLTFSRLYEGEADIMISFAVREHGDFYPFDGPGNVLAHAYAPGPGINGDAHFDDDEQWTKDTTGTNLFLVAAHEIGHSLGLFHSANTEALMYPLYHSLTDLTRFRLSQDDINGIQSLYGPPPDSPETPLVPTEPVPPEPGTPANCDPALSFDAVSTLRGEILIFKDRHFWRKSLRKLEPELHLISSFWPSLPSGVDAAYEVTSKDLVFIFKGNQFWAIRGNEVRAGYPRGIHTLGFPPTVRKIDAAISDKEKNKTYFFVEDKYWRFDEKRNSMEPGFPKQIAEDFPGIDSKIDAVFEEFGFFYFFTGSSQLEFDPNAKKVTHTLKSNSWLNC
Chain of 72 kDa type IV collagenase (P08253 whole entry): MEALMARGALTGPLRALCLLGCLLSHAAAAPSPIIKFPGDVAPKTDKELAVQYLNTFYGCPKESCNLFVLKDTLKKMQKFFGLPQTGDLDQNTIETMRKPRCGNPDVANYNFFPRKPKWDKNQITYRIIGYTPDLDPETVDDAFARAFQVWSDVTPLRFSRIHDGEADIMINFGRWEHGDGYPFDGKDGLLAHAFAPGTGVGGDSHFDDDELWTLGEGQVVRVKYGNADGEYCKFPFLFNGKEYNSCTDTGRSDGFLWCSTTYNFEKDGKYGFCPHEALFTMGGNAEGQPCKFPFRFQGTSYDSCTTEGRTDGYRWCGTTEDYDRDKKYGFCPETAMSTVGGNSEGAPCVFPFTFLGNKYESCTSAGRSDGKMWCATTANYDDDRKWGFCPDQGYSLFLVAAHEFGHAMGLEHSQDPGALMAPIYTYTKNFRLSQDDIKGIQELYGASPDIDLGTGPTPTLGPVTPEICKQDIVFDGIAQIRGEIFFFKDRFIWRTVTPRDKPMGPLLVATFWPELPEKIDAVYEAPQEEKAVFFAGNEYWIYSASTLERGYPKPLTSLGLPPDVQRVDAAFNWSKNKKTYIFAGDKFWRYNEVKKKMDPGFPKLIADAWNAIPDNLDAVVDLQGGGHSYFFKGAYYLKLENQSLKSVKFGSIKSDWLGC
Chain of Matrix metalloproteinase-9 (P14780 whole entry): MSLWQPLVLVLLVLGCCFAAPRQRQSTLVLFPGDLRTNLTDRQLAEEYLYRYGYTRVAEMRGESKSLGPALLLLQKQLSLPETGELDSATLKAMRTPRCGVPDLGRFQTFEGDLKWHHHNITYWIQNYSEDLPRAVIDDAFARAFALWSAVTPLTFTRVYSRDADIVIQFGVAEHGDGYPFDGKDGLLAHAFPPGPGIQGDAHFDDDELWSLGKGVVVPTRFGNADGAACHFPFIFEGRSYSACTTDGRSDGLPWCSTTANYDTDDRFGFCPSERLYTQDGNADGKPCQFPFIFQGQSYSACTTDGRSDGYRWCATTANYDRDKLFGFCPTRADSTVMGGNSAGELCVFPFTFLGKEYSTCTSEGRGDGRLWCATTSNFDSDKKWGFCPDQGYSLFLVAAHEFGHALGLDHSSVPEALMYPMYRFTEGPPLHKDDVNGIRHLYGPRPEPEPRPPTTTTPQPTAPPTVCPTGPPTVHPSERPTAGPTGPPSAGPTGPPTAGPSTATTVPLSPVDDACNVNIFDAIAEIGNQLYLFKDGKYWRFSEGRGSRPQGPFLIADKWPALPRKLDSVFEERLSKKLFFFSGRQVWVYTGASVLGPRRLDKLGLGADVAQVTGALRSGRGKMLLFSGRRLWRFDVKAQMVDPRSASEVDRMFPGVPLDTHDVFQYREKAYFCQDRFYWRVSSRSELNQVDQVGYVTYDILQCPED

Compound	IC50 [1] [nM]	IC50 [2] [nM]	Activity [3] [%]	IC50 [4] [nM]	IC50 [5] [nM]	Activity [6] [%]	IC50 [7] [nM]	IC50 [8] [nM]	IC50 [9] [nM]	Activity [10]	IC50 [11] [nM]
CCCCc1ccc(C#Cc2ccc(S(=O)(=O)N[C@H](Cc3csc4ccccc34)C(=O)NO)s2)cc1	23000	17	14.4	56000	1700	34	650	320	220	–	–
CCCCc1ccc(C#Cc2ccc(S(=O)(=O)N3CSC[C@H]3C(=O)NO)s2)cc1	1600	2.5	17.8	21000	500	16	21	38	170	–	–
CCCCc1ccc(C#Cc2ccc(S(=O)(=O)NCC(=O)NO)s2)cc1	700	1.5	11.5	13000	200	39.5	79	46	34	–	–
CCCCc1ccc(C#Cc2ccc(S(=O)(=O)N[C@H](Cc3ccc(OCc4ccccc4)cc3)C(=O)NO)s2)cc1	2100	2.3	12.3	4800	490	42.6	63	180	38	Dose-dependent effect	12
CCCCc1ccc(C#Cc2ccc(S(=O)(=O)N[C@H](Cc3ccc(C(=O)c4ccccc4)cc3)C(=O)NO)s2)cc1	6600	4	9.38	37000	440	27.5	50	84	340	–	–
CCCCc1ccc(C#Cc2ccc(S(=O)(=O)N3Cc4ccccc4C[C@@H]3C(=O)NO)s2)cc1	112	1.3	13.6	6700	30	35.9	4.3	11	3.4	–	–
COc1ccc(S(=O)(=O)N(Cc2cccnc2)[C@@H](C(=O)NO)C(C)C)cc1.Cl [CGS-27023A]	–	–	10.8	–	–	28.3	–	–	1.5	–	–
CCCCc1ccc(C#Cc2ccc(S(=O)(=O)N[C@H](Cc3c[nH]c4ccccc34)C(=O)NO)s2)cc1	1700	–	6.8	2300	280	48.4	77	93	76	–	–
